Source: ChEMBL document CHEMBL1148007, “Synthesis of new S-derivatives of clubbed triazolyl thiazole as anti-Mycobacterium tuberculosis agents” (Bioorg Med Chem, 2007)

Test system: Mycobacterium tuberculosis
Test: Antitubercular activity against Mycobacterium tuberculosis H37Rv by MABA assay
Format: functional
Settings: not given
How it was run: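 Actives re-tested at lower concentrations against H37Rv (ATCC 27294) in BACTEC 12B medium by Microplate Alamar Blue Assay. MIC taken as lowest concentration giving […] fluorescence reduction versus controls; rifampin reference.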

SMILES | MIC
O=C(CCl)NNC(=O)CSc1nnc(Cc2csc(NC(=O)CCl)n2)n1NC(=O)c1cccc([N+](=O)[O-])c1 | < 6.25 µg/mL
CC(=O)NNC(=O)CSc1nnc(Cc2csc(NC(=O)c3ccccc3)n2)n1NC(=O)c1ccc(Cl)cc1 | < 6.25 µg/mL
O=C(CSc1nnc(Cc2csc(NC(=O)c3ccccc3)n2)n1NC(=O)c1cccc([N+](=O)[O-])c1)NNC(=O)c1ccccc1 | < 6.25 µg/mL
O=C(Nc1nc(Cc2nnc(SCSc3nnc(Cc4csc(NC(=O)c5ccccc5)n4)n3NC(=O)c3cccc([N+](=O)[O-])c3)n2NC(=O)c2cccc([N+](=O)[O-])c2)cs1)c1ccccc1 | < 6.25 µg/mL
CC(=O)NNC(=O)CSc1nnc(Cc2csc(NC(=O)c3ccccc3)n2)n1NC(=O)c1cccc([N+](=O)[O-])c1 | < 6.25 µg/mL
O=C(Nc1nc(Cc2nnc(SCSc3nnc(Cc4csc(NC(=O)c5ccccc5)n4)n3NC(=O)c3ccc(Cl)cc3)n2NC(=O)c2ccc(Cl)cc2)cs1)c1ccccc1 | < 6.25 µg/mL
CC(=O)Nc1nc(Cc2nnc(SCC(=O)NNC(=O)CCl)n2NC(=O)c2ccc(Cl)cc2)cs1 | < 6.25 µg/mL
CC(=O)NNC(=O)CSc1nnc(Cc2csc(NC(=O)CCl)n2)n1NC(=O)c1cccc([N+](=O)[O-])c1 | < 6.25 µg/mL

Test system: Escherichia coli
Test: Antibacterial activity against Escherichia coli at 50 to 100 uM after 24 hrs by well diffusion method
Format: functional
Settings: not given
How it was run: (§1)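 Nutrient agar plates with 10 mm wells cut by cork borer; 24-h subcultured bacteria swabbed on. Compounds dissolved in chloroform, 50 to 100 μM added to wells, gentamycin as standard. Incubated 24 h at 24–28 °C; inhibition zone diameter measured and converted to percent inhibition.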

SMILES | inhibition zone
O=C(CCl)NNC(=O)CSc1nnc(Cc2csc(NC(=O)CCl)n2)n1NC(=O)c1cccc([N+](=O)[O-])c1 | 12 mm
CC(=O)NNC(=O)CSc1nnc(Cc2csc(NC(=O)c3ccccc3)n2)n1NC(=O)c1ccc(Cl)cc1 | 21 mm
O=C(CSc1nnc(Cc2csc(NC(=O)c3ccccc3)n2)n1NC(=O)c1cccc([N+](=O)[O-])c1)NNC(=O)c1ccccc1 | 14 mm
O=C(Nc1nc(Cc2nnc(SCSc3nnc(Cc4csc(NC(=O)c5ccccc5)n4)n3NC(=O)c3cccc([N+](=O)[O-])c3)n2NC(=O)c2cccc([N+](=O)[O-])c2)cs1)c1ccccc1 | 24 mm
CC(=O)NNC(=O)CSc1nnc(Cc2csc(NC(=O)c3ccccc3)n2)n1NC(=O)c1cccc([N+](=O)[O-])c1 | 14 mm
O=C(Nc1nc(Cc2nnc(SCSc3nnc(Cc4csc(NC(=O)c5ccccc5)n4)n3NC(=O)c3ccc(Cl)cc3)n2NC(=O)c2ccc(Cl)cc2)cs1)c1ccccc1 | 20 mm
CC(=O)Nc1nc(Cc2nnc(SCC(=O)NNC(=O)CCl)n2NC(=O)c2ccc(Cl)cc2)cs1 | 18 mm
CC(=O)NNC(=O)CSc1nnc(Cc2csc(NC(=O)CCl)n2)n1NC(=O)c1cccc([N+](=O)[O-])c1 | 18 mm

Test system: Staphylococcus aureus
Test: Antibacterial activity against Staphylococcus aureus at 50 to 100 uM after 24 hrs by well diffusion method
Format: functional
Settings: not given
How it was run: as §1

SMILES | inhibition zone
O=C(CCl)NNC(=O)CSc1nnc(Cc2csc(NC(=O)CCl)n2)n1NC(=O)c1cccc([N+](=O)[O-])c1 | 14 mm
CC(=O)NNC(=O)CSc1nnc(Cc2csc(NC(=O)c3ccccc3)n2)n1NC(=O)c1ccc(Cl)cc1 | 26 mm
O=C(CSc1nnc(Cc2csc(NC(=O)c3ccccc3)n2)n1NC(=O)c1cccc([N+](=O)[O-])c1)NNC(=O)c1ccccc1 | 18 mm
O=C(Nc1nc(Cc2nnc(SCSc3nnc(Cc4csc(NC(=O)c5ccccc5)n4)n3NC(=O)c3cccc([N+](=O)[O-])c3)n2NC(=O)c2cccc([N+](=O)[O-])c2)cs1)c1ccccc1 | 26 mm
CC(=O)NNC(=O)CSc1nnc(Cc2csc(NC(=O)c3ccccc3)n2)n1NC(=O)c1cccc([N+](=O)[O-])c1 | 20 mm
O=C(Nc1nc(Cc2nnc(SCSc3nnc(Cc4csc(NC(=O)c5ccccc5)n4)n3NC(=O)c3ccc(Cl)cc3)n2NC(=O)c2ccc(Cl)cc2)cs1)c1ccccc1 | 29 mm
CC(=O)Nc1nc(Cc2nnc(SCC(=O)NNC(=O)CCl)n2NC(=O)c2ccc(Cl)cc2)cs1 | 25 mm
CC(=O)NNC(=O)CSc1nnc(Cc2csc(NC(=O)CCl)n2)n1NC(=O)c1cccc([N+](=O)[O-])c1 | 27 mm

Test system: Salmonella typhi
Test: Antibacterial activity against Salmonella typhi at 50 to 100 uM after 24 hrs by well diffusion method
Format: functional, Salmonella enterica subsp. enterica serovar Typhi
Set-up: unit not given here
Settings: not given
How it was run: as §1

SMILES | Inhibition
O=C(CCl)NNC(=O)CSc1nnc(Cc2csc(NC(=O)CCl)n2)n1NC(=O)c1cccc([N+](=O)[O-])c1 | 18
CC(=O)NNC(=O)CSc1nnc(Cc2csc(NC(=O)c3ccccc3)n2)n1NC(=O)c1ccc(Cl)cc1 | 19
O=C(CSc1nnc(Cc2csc(NC(=O)c3ccccc3)n2)n1NC(=O)c1cccc([N+](=O)[O-])c1)NNC(=O)c1ccccc1 | 12
O=C(Nc1nc(Cc2nnc(SCSc3nnc(Cc4csc(NC(=O)c5ccccc5)n4)n3NC(=O)c3cccc([N+](=O)[O-])c3)n2NC(=O)c2cccc([N+](=O)[O-])c2)cs1)c1ccccc1 | 19
CC(=O)NNC(=O)CSc1nnc(Cc2csc(NC(=O)c3ccccc3)n2)n1NC(=O)c1cccc([N+](=O)[O-])c1 | 12
O=C(Nc1nc(Cc2nnc(SCSc3nnc(Cc4csc(NC(=O)c5ccccc5)n4)n3NC(=O)c3ccc(Cl)cc3)n2NC(=O)c2ccc(Cl)cc2)cs1)c1ccccc1 | 12
CC(=O)Nc1nc(Cc2nnc(SCC(=O)NNC(=O)CCl)n2NC(=O)c2ccc(Cl)cc2)cs1 | 20
CC(=O)NNC(=O)CSc1nnc(Cc2csc(NC(=O)CCl)n2)n1NC(=O)c1cccc([N+](=O)[O-])c1 | 24

Test system: Pseudomonas aeruginosa
Test: Antibacterial activity against Pseudomonas aeruginosa at 50 to 100 uM after 24 hrs by well diffusion method
Format: functional
Settings: not given
How it was run: as §1

SMILES | inhibition zone
O=C(CCl)NNC(=O)CSc1nnc(Cc2csc(NC(=O)CCl)n2)n1NC(=O)c1cccc([N+](=O)[O-])c1 | 16 mm
CC(=O)NNC(=O)CSc1nnc(Cc2csc(NC(=O)c3ccccc3)n2)n1NC(=O)c1ccc(Cl)cc1 | 24 mm
O=C(CSc1nnc(Cc2csc(NC(=O)c3ccccc3)n2)n1NC(=O)c1cccc([N+](=O)[O-])c1)NNC(=O)c1ccccc1 | 12 mm
O=C(Nc1nc(Cc2nnc(SCSc3nnc(Cc4csc(NC(=O)c5ccccc5)n4)n3NC(=O)c3cccc([N+](=O)[O-])c3)n2NC(=O)c2cccc([N+](=O)[O-])c2)cs1)c1ccccc1 | 24 mm
CC(=O)NNC(=O)CSc1nnc(Cc2csc(NC(=O)c3ccccc3)n2)n1NC(=O)c1cccc([N+](=O)[O-])c1 | 18 mm
O=C(Nc1nc(Cc2nnc(SCSc3nnc(Cc4csc(NC(=O)c5ccccc5)n4)n3NC(=O)c3ccc(Cl)cc3)n2NC(=O)c2ccc(Cl)cc2)cs1)c1ccccc1 | 27 mm
CC(=O)Nc1nc(Cc2nnc(SCC(=O)NNC(=O)CCl)n2NC(=O)c2ccc(Cl)cc2)cs1 | 20 mm
CC(=O)NNC(=O)CSc1nnc(Cc2csc(NC(=O)CCl)n2)n1NC(=O)c1cccc([N+](=O)[O-])c1 | 24 mm

Test system: not listed separately
Test: Cytotoxicity against Vero-C1008 cells at 6.25 to 50 ug/mL by neutral red uptake assay
Format: cell-based
Settings: chlorocebus sabaeus
How it was run: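 Vero-C-1008 cells exposed to 6.25 to 50 μg/mL compound; viability read by neutral red uptake.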

SMILES | Activity
O=C(CCl)NNC(=O)CSc1nnc(Cc2csc(NC(=O)CCl)n2)n1NC(=O)c1cccc([N+](=O)[O-])c1 | Non-toxic
CC(=O)NNC(=O)CSc1nnc(Cc2csc(NC(=O)c3ccccc3)n2)n1NC(=O)c1ccc(Cl)cc1 | Non-toxic
O=C(CSc1nnc(Cc2csc(NC(=O)c3ccccc3)n2)n1NC(=O)c1cccc([N+](=O)[O-])c1)NNC(=O)c1ccccc1 | Non-toxic
O=C(Nc1nc(Cc2nnc(SCSc3nnc(Cc4csc(NC(=O)c5ccccc5)n4)n3NC(=O)c3cccc([N+](=O)[O-])c3)n2NC(=O)c2cccc([N+](=O)[O-])c2)cs1)c1ccccc1 | Non-toxic
CC(=O)NNC(=O)CSc1nnc(Cc2csc(NC(=O)c3ccccc3)n2)n1NC(=O)c1cccc([N+](=O)[O-])c1 | Non-toxic
O=C(Nc1nc(Cc2nnc(SCSc3nnc(Cc4csc(NC(=O)c5ccccc5)n4)n3NC(=O)c3ccc(Cl)cc3)n2NC(=O)c2ccc(Cl)cc2)cs1)c1ccccc1 | Non-toxic
CC(=O)Nc1nc(Cc2nnc(SCC(=O)NNC(=O)CCl)n2NC(=O)c2ccc(Cl)cc2)cs1 | Non-toxic
CC(=O)NNC(=O)CSc1nnc(Cc2csc(NC(=O)CCl)n2)n1NC(=O)c1cccc([N+](=O)[O-])c1 | Non-toxic
